Compound activity: PubChem, several laboratories
RBBP9 inhibitor = human RBBP9 hydrolase inhibition | O75884 | recombinant RBBP9, FP-Rh probe fluorescence polarization | inhibition, % at 7.94 µM | 220,000 tested, 0.2% active | AID 1515;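 active means inhibition above the campaign mean of all tested compounds plus 3 SD, cut at about 14% in these data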;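 further: plate controls were DMSO wells with RBBP9 for no effect and wells lacking RBBP9 protein for full effect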
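System: RBBP9 protein / Quantity: 2.5 µM RBBP9 dispensing solution, before mixing / Also added: Serine-hydrolase probe FP-Rh, 375 nM pre-mixing / Dosing: 7.94 µM single dose, 0.794% DMSO / Timing: enzyme-compound preincubation 30 min, then probe labeling 45 min, 25 °C / Signal: FP readout at 525/598 nm / Controls: DMSO-treated enzyme wells and wells lacking RBBP9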
Bim-Mcl-1 = disrupts Bim peptide binding to human Mcl-1; Q07820; Bead-based flow cytometry, Bim peptide-Mcl-1 binding; inhibition, % at 10 µM; 190,000 tested, 0.1% active; AID 1009; in the data active means inhibition above about 40%;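 further: 0% = no compound tracer wells and 100% = peptide blocker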
Target sequence (Q07820 whole entry, looked up): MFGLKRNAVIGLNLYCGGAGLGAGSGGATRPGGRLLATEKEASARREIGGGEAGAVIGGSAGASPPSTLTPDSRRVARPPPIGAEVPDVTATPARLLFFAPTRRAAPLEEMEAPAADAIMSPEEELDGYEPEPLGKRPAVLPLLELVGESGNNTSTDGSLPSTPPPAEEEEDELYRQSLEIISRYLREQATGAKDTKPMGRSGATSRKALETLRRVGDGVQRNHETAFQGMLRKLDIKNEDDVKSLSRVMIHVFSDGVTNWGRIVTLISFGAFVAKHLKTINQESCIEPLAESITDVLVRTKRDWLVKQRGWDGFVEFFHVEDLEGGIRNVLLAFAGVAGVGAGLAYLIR
Mcl1 Noxa PPI = Mcl-1/Noxa interaction inhibition; Q07820; TR-FRET Mcl-1/Noxa peptide binding, 2 h; inhibition, % at 21.7 µM; 220,000 tested, 1.5% active;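 active means compounds that cut the protein-peptide binding signal by more than 50% relative to plate controls in a single-dose test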;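 further: His-tagged Mcl-1 with rhodamine Noxa BH3 peptide and terbium anti-His antibody; 0% = Mcl-1 plus Noxa peptide wells and 100% = peptide-only wells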
Mcl1-Bid inh = disrupts binding of human Mcl-1 to Bid peptide; Q07820; TR-FRET Mcl-1/Bid-Dy647 peptide binding, 1536-well; inhibition, % at 21.7 µM; 220,000 tested, 0.97% active;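 active means compounds that cut the binding signal by more than half at the single screening dose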;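 further: His-tagged Mcl-1 with europium anti-His antibody binding Bid BH3 peptide; 0% = Mcl-1 plus peptide wells and 100% = peptide-only wells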
EBV gp42 block = EBV gp42 inhibition. Fluorescence polarization binding assay, mP read-out. inhibition, % (tested at 21.74 µM). 220,000 tested, 0.42% active; in the data active means inhibition above about 50%
Target sequence (Q1HVG2 whole entry, looked up): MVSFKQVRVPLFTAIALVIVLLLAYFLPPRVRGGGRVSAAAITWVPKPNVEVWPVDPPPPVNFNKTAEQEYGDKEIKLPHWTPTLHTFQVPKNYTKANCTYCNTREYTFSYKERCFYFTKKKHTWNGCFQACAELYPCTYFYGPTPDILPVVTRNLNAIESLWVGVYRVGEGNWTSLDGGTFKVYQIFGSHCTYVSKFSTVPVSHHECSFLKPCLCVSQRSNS
MCL1-BIM inh = inhibitors of human MCL1 binding to BIM-BH3 peptide | Q07820 | GST-MCL1 / FITC-Bim-BH3 fluorescence polarization | inhibition, % at 10.9 µM | 320,000 tested, 0.68% active | AID 2057;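 active means inhibition above the mean inhibition of all tested compounds plus 3 SD, set per campaign, cut at about 40% in these data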;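 further: 0% = DMSO wells and 100% = unlabeled Bim-BH3 peptide control; higher means more loss of mP so more displacement of Bim peptide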
Active calls of the source: *; . = no result given. Compounds with a hit are over-represented: about 2.2% of the library has one in this group of screens.

SMILES	RBBP9 inhibitor	Bim-Mcl-1	Mcl1 Noxa PPI	Mcl1-Bid inh	EBV gp42 block	MCL1-BIM inh
O=c1oc2cc(O)c(Cl)cc2c2ccccc12	3	-1	54*	-61	-2	-2
Cc1ccccc1C(=O)OCn1nnc2ccccc2c1=O	-7	-1	-2	-1	3	3
CN1CCC(N(C)C(=O)CNC(=O)c2ccc(C(C)(C)C)cc2)CC1	-7	-2	58*	-5	7	6
Cc1cc(Br)c(OCC(=O)NN)c2c1CCC2	6	.	-4	-11	-5	8
Cc1cc(C)n2nc(C)c(Br)c2n1	-6	1	3	-12	-10	7
O=c1c2cc(Cl)ccc2nc(-c2ccccc2Cl)n1O	-5	3	2	88*	-11	-9
O=C(c1ccccc1)c1cc(Cl)ccc1N1C(=O)C=CC1=O	-2	4	32	51*	-36	.
CCOc1cc(/C=C(/C#N)c2ccc(F)cc2)ccc1OCc1ccc(C(=O)O)o1	-10	-6	9	26	-8	0
CCSc1nnc(NC(=O)CSc2sc3c(O)cc(=O)[nH]c3c2C#N)s1	.	.	.	.	.	30
CC(/C=C/c1ccco1)=N\NC(=O)c1cc(C)[nH]n1	1	-3	78*	-5	3	18
CC(=O)Cc1nsc(NC(=O)c2ccc(-c3cc(Cl)ccc3Cl)o2)n1	-10	-3	18	3	4	7
COc1ccc(-c2noc(C(=O)NCc3ccc(F)cc3)n2)cc1OC	-3	-3	-7	-12	-25	2
CCC1(C)Cc2sc3c(=O)[nH]c(=S)[nH]c3c2CO1 (configuration not stated)	0	-5	54*	-24	-10	8
CCOC(=O)CNC(=S)N(CCCN1CCN(C)CC1)Cc1cccs1	.	.	.	.	.	-2
COc1ccc(CC(=O)NCc2cccs2)cc1	-1	0	63*	-14	-7	3
O=C(CN1CCN(S(=O)(=O)c2cc(C(F)(F)F)ccc2Cl)CC1)N1CCc2ccccc2C1	.	.	.	.	.	-5
CSc1ccc(/C=C/C(=O)OCC(=O)c2ccc[nH]2)cc1	.	.	.	.	.	1
CCNc1sc(C(=O)c2cccs2)c(N)c1-c1nc2ccccc2s1	5	4	55*	-47	-5	15
Cc1ccc(N2C(=O)c3ccccc3C2=O)cc1	-13	.	-1	-23	-12	-7
Cc1cccc2cc(/C=C3\N=C(c4ccccc4)OC3=O)c(N3CCOCC3)nc12	-8	-1	12	-38	135*	-6
O=C(CN1C(=O)/C(=C/c2cccc(Br)c2)SC1=S)Nc1cccnc1	-6	-2	52*	6	-13	6
COc1cc(/C=C(\C#N)c2nc(-c3cc4ccccc4oc3=O)cs2)ccc1O	3	-1	59*	64*	-66	3
O=C(COC(=O)CC(NC(=O)c1ccccc1Cl)c1ccccc1)Nc1cccc(F)c1 (configuration not stated)	-3	-4	-3	72*	-26	0
COc1nc(NCCC2=CCCCC2)nc(OC)n1	-4	-7	-10	-14	138*	4
CCOC(=O)C1C(c2cccc([N+](=O)[O-])c2)C2C(=O)NN=C2CC1(C)O (configuration not stated)	7	0	23	-38	-1	-7
SMILES	RBBP9 inhibitor	Bim-Mcl-1	Mcl1 Noxa PPI	Mcl1-Bid inh	EBV gp42 block	MCL1-BIM inh
CCCCCN1CC(=O)N2Cc3[nH]c4ccccc4c3C[C@H]2C1=O	.	.	.	.	.	-8
CSc1ccccc1NC(=O)NCCCl	-4	-2	6	-9	-2	-5
O=C(O)CCN1C(=O)/C(=C/c2ccc(-c3nc4ccccc4s3)o2)SC1=S	-8	9	104*	94*	-1	15
Cc1cc(C)c(S(=O)(=O)NCc2cn3c(C)csc3n2)c(C)c1	-7	-4	-54	-143	4	8
Cc1cc(/C=C(/C#N)C(=O)O)c(C)n1-c1cccc2ccccc12	.	.	.	.	.	-2
Cc1ccc(C(=O)c2ccccc2C(=O)O)s1	-8	0	11	-5	-32	-5
Cc1c(NC(=O)c2cccs2)cccc1[N+](=O)[O-]	-4	-2	9	4	-4	-2
Oc1ccc2cccnc2c1	-8	-4	4	-2	38	45*
CCN1CC=C2C(C1)C(c1ccc(Cl)s1)C(C#N)=C(N)C2(C#N)C#N (configuration not stated)	-1	8	19	-25	88*	114*
Cc1cc(C)nc(NNC(=O)c2ccccc2O)n1	-2	-1	1	-42	-8	1
CCC(C(=O)NCCCN(CC)Cc1ccccc1)n1nc(C)c2sc3ccccc3c2c1=O (configuration not stated)	.	.	.	.	.	2
CC(=O)N1CCN(c2nc(-c3ccco3)c3c(c2C#N)CC(C)(C)SC3)CC1	-8	-3	17	-18	6	8
CN(Cc1cccnc1)C(=O)Cc1ccc(NS(=O)(=O)c2cccc(C(F)(F)F)c2)cc1	.	.	.	.	.	1
CC1CCCCC1NC(=O)CC1Oc2ccccc2NC1=O (configuration not stated)	2	.	-16	52*	1	-10
CSc1nc2c(c(=O)[nH]1)C(c1cccs1)C1=C(CCCC1=O)N2 (configuration not stated)	-3	-4	7	-42	-9	9
Oc1ccccc1Nc1nc(NCc2ccco2)c2ccccc2n1	6	.	60*	-47	30	-7
Cc1cccc(Nc2nc3c(S(=O)(=O)c4ccccc4)nnn3c3ccccc23)c1	-7	-2	-41	57*	-6	-14
O=C(N/N=C/c1ccc(O)cc1)c1cccc(N/N=C/c2ccc(O)cc2)c1	0	.	80*	-31	-8	3
CCOC(=O)C1=C(c2ccccc2)NC(=O)NC1c1ccc(OC)cc1 (configuration not stated)	-5	2	27	1	-14	-11
O=C(O)C1CCCCC1C(=O)Nc1nc(-c2ccc(Cl)s2)cs1 (configuration not stated)	-1	1	71*	-114	0	25
CCc1ccc(NC(=O)CCCN2C(=O)C3CC=CCC3C2=O)cc1 (configuration not stated)	.	.	.	.	.	-9
Cn1c(=O)c2[nH]c(-c3ccccc3)nc2n(C)c1=O	1	0	1	6	-10	.
CCN(c1ccccc1)S(=O)(=O)c1ccc(Cl)c(NC(=O)CN(C)C2CCN(C)CC2)c1	-7	.	38	37	-2	-4
CN(C)c1ccc(NC(=O)c2ccc(COc3cccc(Cl)c3)o2)cc1	3	0	85*	-12	-14	4
COc1cccc(C2=Nc3cccc4cccc(c34)N2)c1	-2	-5	57*	10	9	19
N#CC1(NC(=O)COC(=O)c2ccccc2SCC(=O)N2CCCC2)CCCCC1	.	.	.	.	.	-1
CC1CN(C(=O)N2c3ccccc3Sc3ccccc32)C(C)CC1=O (configuration not stated)	-7	-2	70*	-18	-11	4
